The M2OR odorant receptor database

What was measured:
Details in all cases: stereoisomer not certain
[1] = molecular target: OR5D13 (Homo sapiens) (UniProt Q8NGL4)
How it was run: (§1)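 Assay methods differ from source to source, frequently being transient luciferase assays in mammalian cell lines. For each receptor–molecule pair, the label responsive (active) applies when the original authors judged the measured signal statistically different from baseline, and non-responsive (inactive) applies otherwise.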

[2] = molecular target: OR5D14 (Homo sapiens) (UniProt Q8NGL3)
How it was run: as §1

[3] = molecular target: OR5D16 (Homo sapiens) (UniProt Q8NGK9)
How it was run: as §1

[4] = molecular target: OR5D18 (Homo sapiens) (UniProt Q8NGL1)
How it was run: as §1

[5] = molecular target: OR5F1 (Homo sapiens) (UniProt O95221)
How it was run: as §1

[6] = test system: OR5DD C62Y
How it was run: as §1

[7] = test system: OR5DE S249A L290P
How it was run: as §1

[8] = test system: OR5DG A156T
How it was run: as §1

[9] = test system: OR5DI
How it was run: as §1

[10] = test system: OR5F1
How it was run: as §1

Measured: odorant receptor agonist call

Sequence of OR5F1 (Homo sapiens) (O95221 whole entry): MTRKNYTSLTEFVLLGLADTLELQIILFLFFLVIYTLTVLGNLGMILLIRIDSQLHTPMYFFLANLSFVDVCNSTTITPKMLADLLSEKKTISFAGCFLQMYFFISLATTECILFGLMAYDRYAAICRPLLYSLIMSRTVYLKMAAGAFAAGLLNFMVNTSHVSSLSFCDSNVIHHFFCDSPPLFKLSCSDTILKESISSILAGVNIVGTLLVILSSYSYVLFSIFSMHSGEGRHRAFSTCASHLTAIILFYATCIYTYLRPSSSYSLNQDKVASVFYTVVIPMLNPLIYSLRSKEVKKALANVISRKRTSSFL
Sequence of OR5D13 (Homo sapiens) (Q8NGL4 whole entry): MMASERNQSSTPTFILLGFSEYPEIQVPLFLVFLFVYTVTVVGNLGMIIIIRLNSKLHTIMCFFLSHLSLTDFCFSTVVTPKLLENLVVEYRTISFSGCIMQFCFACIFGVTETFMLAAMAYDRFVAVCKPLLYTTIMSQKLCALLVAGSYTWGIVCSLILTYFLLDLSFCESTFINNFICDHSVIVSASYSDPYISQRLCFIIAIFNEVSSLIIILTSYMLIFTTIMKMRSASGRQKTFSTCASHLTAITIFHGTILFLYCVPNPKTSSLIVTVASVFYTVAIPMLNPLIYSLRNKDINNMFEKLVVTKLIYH
Sequence of OR5D16 (Homo sapiens) (Q8NGK9 whole entry): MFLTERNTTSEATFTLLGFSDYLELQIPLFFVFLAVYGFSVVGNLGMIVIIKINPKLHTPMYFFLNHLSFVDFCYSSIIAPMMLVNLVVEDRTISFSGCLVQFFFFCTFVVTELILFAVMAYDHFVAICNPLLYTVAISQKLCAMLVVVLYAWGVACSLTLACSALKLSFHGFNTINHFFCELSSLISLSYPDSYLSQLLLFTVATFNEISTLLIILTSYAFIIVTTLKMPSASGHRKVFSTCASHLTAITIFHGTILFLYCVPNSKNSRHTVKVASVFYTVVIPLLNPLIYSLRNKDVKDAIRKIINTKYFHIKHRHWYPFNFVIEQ
Sequence of OR5D18 (Homo sapiens) (Q8NGL1 whole entry): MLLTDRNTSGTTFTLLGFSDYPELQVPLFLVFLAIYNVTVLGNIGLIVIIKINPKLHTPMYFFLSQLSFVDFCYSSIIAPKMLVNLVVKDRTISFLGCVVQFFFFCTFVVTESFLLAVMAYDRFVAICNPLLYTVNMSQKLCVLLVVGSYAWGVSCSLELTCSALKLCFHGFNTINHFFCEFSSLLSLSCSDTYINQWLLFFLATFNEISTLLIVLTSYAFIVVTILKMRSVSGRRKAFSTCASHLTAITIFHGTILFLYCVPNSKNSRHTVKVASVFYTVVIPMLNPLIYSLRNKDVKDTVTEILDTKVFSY
Sequence of OR5D14 (Homo sapiens) (Q8NGL3 whole entry): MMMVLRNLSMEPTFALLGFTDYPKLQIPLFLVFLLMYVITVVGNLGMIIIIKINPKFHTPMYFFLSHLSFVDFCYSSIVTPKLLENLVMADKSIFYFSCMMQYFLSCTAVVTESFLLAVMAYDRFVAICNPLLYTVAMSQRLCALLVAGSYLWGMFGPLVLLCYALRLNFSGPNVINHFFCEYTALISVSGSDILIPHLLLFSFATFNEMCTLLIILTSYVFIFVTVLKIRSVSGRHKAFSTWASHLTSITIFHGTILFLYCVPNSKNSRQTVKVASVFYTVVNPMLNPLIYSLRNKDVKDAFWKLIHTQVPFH
Sequence of OR5DD C62Y (as listed by the source, stated change not applied): as the sequence (Q8NGL4 whole entry) above, with C62Y counted along it
Sequence of OR5F1 (as listed by the source): as the sequence (O95221 whole entry) above, with S294N counted along it
Sequence of OR5DG A156T (as listed by the source, stated change not applied): as the sequence (Q8NGK9 whole entry) above, with A156T counted along it
Sequence of OR5DI (as listed by the source): as the sequence (Q8NGL1 whole entry) above, with N136D counted along it

Cc1c([N+](=O)[O-])c(C)c([N+](=O)[O-])c(C(C)(C)C)c1[N+](=O)[O-]
inactive: [1] | [2] | [3] | [4] | [5]

C=CCOC(=O)Cc1ccccc1
inactive: [1] | [2] | [3] | [4] | [6] | [7] | [8] | [9] | [5] | [10]
